Consider 18 molecules from ChEMBL document CHEMBL2176991 (J Med Chem, 2012).

Activity calls are given as the source filed them. No cut-off for these calls is given here. Square brackets hold non-standard residues; d marks the D form. Peptide text beside a SMILES is read from it. * marks the point of attachment. X4 = O=C1OC2(c3ccc(O)cc3Oc3cc(O)ccc32)c2cccc(NC(=S)*)c21; βAla = NCCC(=O)O Bounds are passed on as bounds.

Series [1] deals with T1, Proprotein convertase subtilisin/kexin type 6 (Homo sapiens, UniProt P29122).
T1 sequence (P29122 whole entry): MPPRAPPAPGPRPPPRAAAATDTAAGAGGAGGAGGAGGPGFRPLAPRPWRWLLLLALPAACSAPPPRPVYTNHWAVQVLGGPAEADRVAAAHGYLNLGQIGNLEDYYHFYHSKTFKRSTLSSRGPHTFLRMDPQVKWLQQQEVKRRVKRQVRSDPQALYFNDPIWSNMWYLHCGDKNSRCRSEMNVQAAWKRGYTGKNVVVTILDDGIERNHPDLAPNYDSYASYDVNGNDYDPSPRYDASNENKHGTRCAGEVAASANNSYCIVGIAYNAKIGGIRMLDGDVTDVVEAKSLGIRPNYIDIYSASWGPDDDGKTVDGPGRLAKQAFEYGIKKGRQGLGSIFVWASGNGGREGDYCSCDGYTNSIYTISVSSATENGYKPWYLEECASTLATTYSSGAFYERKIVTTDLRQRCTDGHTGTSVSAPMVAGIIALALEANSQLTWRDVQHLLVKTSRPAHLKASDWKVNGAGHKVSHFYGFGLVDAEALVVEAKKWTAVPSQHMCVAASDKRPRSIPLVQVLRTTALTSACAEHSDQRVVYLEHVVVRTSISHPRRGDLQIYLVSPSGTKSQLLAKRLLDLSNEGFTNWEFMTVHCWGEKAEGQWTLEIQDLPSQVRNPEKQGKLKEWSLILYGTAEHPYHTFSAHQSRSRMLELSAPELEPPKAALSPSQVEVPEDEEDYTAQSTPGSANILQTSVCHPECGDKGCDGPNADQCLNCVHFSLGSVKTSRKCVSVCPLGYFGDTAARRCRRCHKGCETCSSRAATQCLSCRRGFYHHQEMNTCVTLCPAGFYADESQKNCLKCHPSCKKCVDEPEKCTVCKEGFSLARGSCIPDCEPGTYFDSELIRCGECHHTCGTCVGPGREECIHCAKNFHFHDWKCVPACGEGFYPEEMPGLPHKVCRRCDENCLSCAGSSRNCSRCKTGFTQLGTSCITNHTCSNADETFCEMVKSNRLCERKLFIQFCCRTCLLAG
In words: Competitive inhibition of human recombinant PACE4 expressed in Drosophila S2 cells using pyroGlu-Arg-Val-Lys-Arg-methyl-coumaryl-7-amide as substrate at pH 6.5 after 60 mins by spectrofluorometric analysis. The essentials:
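Soluble human PACE4 purified from S2 conditioned medium, assayed in 20 mM Bis-Tris pH 6.5, 1 mM CaCl₂, 1.8 mg/mL BSA with 100 μM substrate, 37 °C, 60 min. Real-time fluorescence read; inhibitors added at decreasing concentrations. Ki from IC50 by Cheng–Prusoff, Km 3.5 μM. Means of three independent experiments.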

Series [2] has as its system DU-145. In words: Cytotoxicity against human DU145 cells assessed as growth inhibition after 72 hrs by MTT assay. The format is functional, cell-based. The note with it: DU-145, 72 h. The essentials: (§1)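 Cells plated in 96-well format: DU145 and PC3 at 1500/well, LNCaP at 2500/well on poly-lysine. After 24 h, medium was changed and peptide added for 72 h in RPMI 1640 (5% FBS for DU145, 10% for LNCaP and PC3). MTT at 1 mg/mL final for 4 h (DU145, LNCaP) or 6 h (PC3). Formazan dissolved in 2-propanol-HCl and signal normalized to vehicle (water, 0.1% DMSO). IC50 from curve fitting.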
A general note: Tetrazolium dyes change colour on reduction, which living cells bring about.

For series [3], the target named is Furin (Homo sapiens, UniProt P09958). In words: Competitive inhibition of human recombinant furin expressed in Drosophila S2 cells using pyroGlu-Arg-Val-Lys-Arg-methyl-coumaryl-7-amide as substrate at pH 7.5 after 60 mins by spectrofluorometric analysis. The gist of the method: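 Recombinant soluble human furin from S2 medium, tested in 100 mM Hepes pH 7.5, 1 mM CaCl₂, 1 mM β-mercaptoethanol, 1.8 mg/mL BSA; substrate 100 μM, 37 °C, 60 min, kinetic fluorescence read. Inhibitors added at decreasing concentrations. Ki derived from IC50 by Cheng–Prusoff using Km 4.61 μM; three independent experiments.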
Sequence of Furin (P09958 whole entry): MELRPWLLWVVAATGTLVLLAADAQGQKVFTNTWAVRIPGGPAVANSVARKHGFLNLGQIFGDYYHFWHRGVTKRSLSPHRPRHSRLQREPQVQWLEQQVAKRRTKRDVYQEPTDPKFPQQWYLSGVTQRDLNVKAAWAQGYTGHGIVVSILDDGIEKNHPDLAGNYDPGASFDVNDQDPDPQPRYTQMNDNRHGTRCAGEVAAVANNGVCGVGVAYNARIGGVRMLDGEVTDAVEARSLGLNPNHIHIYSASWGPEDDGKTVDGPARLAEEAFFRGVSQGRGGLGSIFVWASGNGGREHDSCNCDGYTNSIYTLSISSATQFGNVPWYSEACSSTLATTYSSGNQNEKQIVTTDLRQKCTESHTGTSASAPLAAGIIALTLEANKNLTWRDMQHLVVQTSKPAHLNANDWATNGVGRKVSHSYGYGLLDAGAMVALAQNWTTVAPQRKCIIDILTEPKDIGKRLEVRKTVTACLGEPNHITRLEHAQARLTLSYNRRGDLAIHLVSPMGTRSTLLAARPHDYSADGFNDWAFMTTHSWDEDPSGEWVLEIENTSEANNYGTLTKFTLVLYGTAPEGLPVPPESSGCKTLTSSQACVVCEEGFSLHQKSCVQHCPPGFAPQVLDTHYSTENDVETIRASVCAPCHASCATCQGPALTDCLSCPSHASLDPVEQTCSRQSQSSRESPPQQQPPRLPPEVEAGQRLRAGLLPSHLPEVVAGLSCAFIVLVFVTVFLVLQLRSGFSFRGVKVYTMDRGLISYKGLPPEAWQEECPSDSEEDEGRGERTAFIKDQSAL

For series [4], the species on record is Homo sapiens. In words: Selectivity ratio of Ki for human recombinant furin to Ki for human recombinant PACE4.
Series [5] relates to LNCaP. In words: Cell cycle arrest in human LNCAP cells assessed as accumulation at G0/G1 phase at 100 uM after 96 hrs by propidium iodide staining-based FACS flow cytometric analysis (reference value: 74.3 +/- 0.1 %). The format is functional. On the technique in general: Flow cytometry measures light scatter and fluorescence of single cells or particles in a stream.
Series [6] deals with LNCaP. In words: Cell cycle arrest in human LNCAP cells assessed as accumulation at S phase at 200 uM after 96 hrs by propidium iodide staining-based FACS flow cytometric analysis (reference value: 15.6 +/- 1.3 %). The format is functional.
Series [7] relates to LNCaP. In words: Cell cycle arrest in human LNCAP cells assessed as accumulation at G0/G1 phase after 96 hrs by propidium iodide staining-based FACS flow cytometric analysis.
Series [8] relates to PC-3. Description: Cytotoxicity against human PC3 cells assessed as growth inhibition after 72 hrs by MTT assay. The format is functional, cell-based. The gist of the method: as §1
In series [9] the test system is LNCaP. In words: Cell cycle arrest in human LNCAP cells assessed as decrease in accumulation at S phase after 96 hrs by propidium iodide staining-based FACS flow cytometric analysis. In kind it is functional.
The test system of series [10] is DU-145. Description: Cellular uptake in human DU145 cells at 10 uM after 1 hr by propidium iodide staining-based FACS flow cytometric analysis. In kind it is ADME, cell-based. The settings on record: du-145, 1 h. The essentials: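 DU145 cells (4 × 10⁵) incubated 1 h with 10 μM FITC-labeled peptide in serum-free RPMI, then pelleted and washed twice with 0.05% trypsin for 5 min at 37 °C to strip membrane-bound label. Propidium iodide (10 μg/mL, 2 min) used to exclude cells with damaged membranes. At least 10000 events acquired by FACS; uptake reported as geometric mean fluorescence.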

Series [11] relates to LNCaP. In words: Cytotoxicity against human LNCAP cells assessed as growth inhibition after 72 hrs by MTT assay. The format is functional, cell-based. The essentials:
as §1

A short description of series [12]: Stability of the compound in presence of aminopeptidase. In kind it is ADME.

The Ki is the equilibrium dissociation constant of an inhibitor or competing ligand from its target. In general, IC50 refers to the midpoint of a concentration-inhibition curve.

Take `CC(=O)OCCOCCOCCOCCOCCOCCOCCOCCN[C@@H](CC(C)C)C(=O)N[C@@H](CC(C)C)C(=O)N[C@@H](CC(C)C)C(=O)N[C@@H](CC(C)C)C(=O)N[C@@H](CCCNC(=N)N)C(=O)N[C@H](C(=O)N[C@@H](CCCCN)C(=O)N[C@@H](CCCNC(=N)N)C(N)=O)C(C)C`: the figures for the Ki in series [1] and in series [3] were 19 nM and 480 nM, respectively. Besides, the IC50 in series [2] is over 500000 nM. As to `C[C@H](N)C(=O)N[C@@H](CCCCN)C(=O)N[C@@H](CCCNC(=N)N)C(=O)N[C@@H](CCCNC(=N)N)C(=O)N[C@H](C(=O)N[C@@H](CCCCN)C(=O)N[C@@H](CCCNC(=N)N)C(=O)O)[C@@H](C)O` (H-AKRRTKR-OH), the Ki in [1] is 0.4 nM. Also, in [4], the Ratio Ki was determined as 4.2. As to `CC(=O)N[C@@H](CC(C)C)C(=O)N[C@@H](CC(C)C)C(=O)N[C@@H](CC(C)C)C(=O)N[C@@H](CC(C)C)C(=O)N[C@@H](CCCNC(=N)N)C(=O)N[C@H](C(=O)N[C@@H](CCCCN)C(=O)N[C@@H](CCCNC(=N)N)C(N)=O)C(C)C` (Ac-LLLLRVKR-NH2), the Activity in series [5] is 79.7%; in [6] it was 9.3%; in [7] it was “Dose-dependent effect”; in series [9] it was “Dose-dependent effect”. For the same molecule, the “growth inhibition (GI)” value in series [8] was “inactive”. With `N=C(N)NCCC[C@H](NC(=O)[C@H](CCCCN)NC(=O)[C@H](CO)NC(=O)[C@H](CCCNC(=N)N)NC(=O)[C@H](CCC(=O)O)NC(=O)[C@H](CCCCN)NC(=O)[C@@H](N)CCC(=O)O)C(=O)O` (H-EKERSKR-OH), in series [4], the Ratio Ki worked out at 1.3.

With `CC(C)[C@H](N)C(=O)N[C@@H](CCCCN)C(=O)N[C@@H](CCCNC(=N)N)C(=O)N[C@@H](CCCNC(=N)N)C(=O)N[C@H](C(=O)N[C@@H](CCCCN)C(=O)N[C@@H](CCCNC(=N)N)C(=O)O)C(C)C` (H-VKRRVKR-OH), in [4], the Ratio Ki is 2.7. On to `CC(C)[C@H](N)C(=O)N[C@@H](CCCCN)C(=O)N[C@@H](CCCCN)C(=O)N[C@@H](CCCNC(=N)N)C(=O)N[C@H](C(=O)N[C@@H](CCCCN)C(=O)N[C@@H](CCCNC(=N)N)C(=O)O)[C@@H](C)O` (H-VKKRTKR-OH), for which the Ratio Ki in series [4] was found to be 2.2. Consider `CC(=O)CCCCCCCCN[C@@H](CC(C)C)C(=O)N[C@@H](CC(C)C)C(=O)N[C@@H](CC(C)C)C(=O)N[C@@H](CC(C)C)C(=O)N[C@@H](CCCNC(=N)N)C(=O)N[C@H](C(=O)N[C@@H](CCCCN)C(=O)N[C@@H](CCCNC(=N)N)C(N)=O)C(C)C`, for which the figures for the Ki in [1] and in series [3] were 23 nM and 500 nM, respectively. The IC50 in series [2] amounted to 80000 nM. On to `CC(C)C[C@H](NC(=O)CCNC(=S)Nc1cccc2c1C(=O)OC21c2ccc(O)cc2Oc2cc(O)ccc21)C(=O)N[C@@H](CC(C)C)C(=O)N[C@@H](CC(C)C)C(=O)N[C@@H](CC(C)C)C(=O)N[C@@H](CCCNC(=N)N)C(=O)N[C@H](C(=O)N[C@@H](CCCCN)C(=O)N[C@@H](CCCNC(=N)N)C(N)=O)C(C)C` ({X4-βAla}-LLLLRVKR-NH2), for which the Drug uptake result in series [10] is reported as “Active”. For the molecule `CC(C)C[C@H](NC(=O)[C@@H](N)CC(C)C)C(=O)N[C@@H](CCCNC(=N)N)C(=O)N[C@@H](CCCNC(=N)N)C(=O)N[C@@H](C)C(=O)N[C@@H](CCCCN)C(=O)N[C@@H](CCCNC(=N)N)C(=O)O` (H-LLRRAKR-OH), the Ki in series [1] turned out to be 0.34 nM. Besides, the Ratio Ki in series [4] was 36. Turning to `CC(C)C[C@H](N)C(=O)N[C@@H](CCCNC(=N)N)C(=O)N[C@@H](CCCNC(=N)N)C(=O)N[C@@H](CCCNC(=N)N)C(=O)N[C@H](C(=O)N[C@@H](CCCCN)C(=O)N[C@@H](CCCNC(=N)N)C(=O)O)C(C)C` (H-LRRRVKR-OH), in [4], the Ratio Ki worked out at 1.3.

For `CC(=O)N[C@@H](CC(C)C)C(=O)N[C@@H](CC(C)C)C(=O)N[C@@H](CC(C)C)C(=O)N[C@@H](CC(C)C)C(=O)N[C@@H](CCCNC(=N)N)C(=O)N[C@H](C(=O)N[C@@H](CCCCN)C(=O)N[C@H](CCCNC(=N)N)C(N)=O)C(C)C` (Ac-LLLLRVK[dR]-NH2), the figures for the half-maximal inhibitory concentration (IC50) in series [2] and in [11] were 440000 nM and 390000 nM, respectively. As for `CC(=O)N[C@@H](CC(C)C)C(=O)N[C@@H](CC(C)C)C(=O)N[C@@H](CC(C)C)C(=O)N[C@@H](CCCN=C(N)N)C(=O)N[C@H](C(=O)N[C@@H](CCCCN)C(=O)N[C@@H](CCCN=C(N)N)C(N)=O)C(C)C`, the figures for the Ki in series [1] and in series [3] were 18 nM and 400 nM, respectively.

Consider `CC(=O)N[C@@H](CC(C)C)C(=O)N[C@@H](CC(C)C)C(=O)N[C@@H](CCCN=C(N)N)C(=O)N[C@H](C(=O)N[C@@H](CCCCN)C(=O)N[C@@H](CCCN=C(N)N)C(N)=O)C(C)C`, for which the Ki in series [1] is 240 nM; in series [3], 900 nM. With `CC(C)[C@H](N)C(=O)N[C@@H](CCCCN)C(=O)N[C@@H](CCCN=C(N)N)C(=O)N[C@@H](CCCN=C(N)N)C(=O)N[C@H](C(=O)N[C@@H](CCCCN)C(=O)N[C@@H](CCCN=C(N)N)C(=O)O)C(C)C` (H-VKRRVKR-OH), the Ki in series [1] amounted to 2 nM.

For the molecule `CC(C)C[C@H](N)C(=O)N[C@@H](CCCN=C(N)N)C(=O)N[C@@H](CCCN=C(N)N)C(=O)N[C@@H](CCCN=C(N)N)C(=O)N[C@H](C(=O)N[C@@H](CCCCN)C(=O)N[C@@H](CCCN=C(N)N)C(=O)O)C(C)C` (H-LRRRVKR-OH), the figures for the Ki in series [1] and in series [3] were 7 nM and 9 nM, respectively. Consider `N=C(N)NCCC[C@H](NC(=O)[C@H](CCCCN)NC(=O)[C@H](CCCCN)NC(=O)[C@H](CCCNC(=N)N)NC(=O)[C@H](CC(=O)O)NC(=O)[C@H](Cc1ccccc1)NC(=O)CN)C(=O)O` (H-GFDRKKR-OH), for which, in series [4], the Ratio Ki was determined as 1. As to `CC(=O)N[C@H](CC(C)C)C(=O)N[C@@H](CC(C)C)C(=O)N[C@@H](CC(C)C)C(=O)N[C@@H](CC(C)C)C(=O)N[C@@H](CCCN=C(N)N)C(=O)N[C@H](C(=O)N[C@@H](CCCCN)C(=O)N[C@@H](CCCN=C(N)N)C(N)=O)C(C)C`, the Stability entry in series [12] is reported as “Stable”.

For `NCCCC[C@H](NC(=O)[C@H](CCCCN)NC(=O)[C@H](CCCN=C(N)N)NC(=O)[C@H](CC(=O)O)NC(=O)[C@H](Cc1ccccc1)NC(=O)CN)C(=O)N[C@@H](CCCN=C(N)N)C(=O)O` (H-GFDRKKR-OH), the Ki in series [1] and in series [3] was over 1000 nM each time.
